Columns and labels:
Mus musculus [1] = species on record: Mus musculus; test: % inhibition of metastasis at 34 uM in mice; type: functional
In short: (§1)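 B16 BL6 cells (3×10^5) were precultured 24 h in DMEM/FBS (37 °C, 5% CO2), then exposed to compound for 72 or 24 h. Cells were detached with 0.05% trypsin/0.02% EDTA, and 1×10^5 cells in 0.1 mL cation-free DPBS were injected into the tail vein of female BDF1 mice (7 weeks, five per group).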

Mus musculus [2] = species on record: Mus musculus; test: Number of tumor nodules at 172 uM of compound in mice(Range 136-84 ); type: functional; in short: as §1
Mus musculus [3] = species on record: Mus musculus; test: Cell growth at 172 uM concentration in mice; type: functional
In short: (§2)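 B16 BL6 cells (3×10^5) were precultured 24 h in DMEM/FBS at 37 °C, 5% CO2, then incubated with or without compound for 72 or 24 h under the same conditions. After 0.05% trypsin/0.02% EDTA release, cells were suspended in 1 mL divalent cation-free DPBS and reported as cells per mL before tail-vein injection into BDF1 mice.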

Mus musculus [4] = species on record: Mus musculus; test: Number of tumor nodules at 34 uM of compound in mice(Range 169-115 ); type: functional; in short: as §1
Mus musculus [5] = species on record: Mus musculus; test: % inhibition of metastasis at 172 uM in mice; type: functional; in short: as §1
Mus musculus [6] = species on record: Mus musculus; test: Cell growth at 34 MicroM concentration in mice; type: functional; in short: as §2
Mus musculus [7] = species on record: Mus musculus; test: Number of tumor nodules at 103 uM of compound in mice(Range 136-64 ); type: functional; in short: as §1
Mus musculus [8] = species on record: Mus musculus; test: % inhibition of metastasis at 103 uM in mice; type: functional; in short: as §1
Mus musculus [9] = species on record: Mus musculus; test: Cell growth at 103 uM concentration in mice; type: functional; in short: as §2
Mus musculus [10] = species on record: Mus musculus; test: Number of tumor nodules at 172 uM of compound in mice(Range 118-23); type: functional; in short: as §1
Mus musculus [11] = species on record: Mus musculus; test: Number of tumor nodules at 34 uM of compound in mice(Range 165-133 ); type: functional; in short: as §1
Mus musculus [12] = species on record: Mus musculus; test: Cell growth at 34 uM concentration in mice; type: functional; in short: as §2
Mus musculus [13] = species on record: Mus musculus; test: Number of tumor nodules at 103 uM of compound in mice(Range 160-114 ); type: functional; in short: as §1
Mus musculus [14] = species on record: Mus musculus; test: Cell growth at 145 uM concentration in mice; type: functional; in short: as §2
Mus musculus [15] = species on record: Mus musculus; test: % inhibition of metastasis at 29 uM in mice; type: functional; in short: as §1
Mus musculus [16] = species on record: Mus musculus; test: Number of tumor nodules at 145 uM of compound in mice(Range 5-97 ); type: functional; in short: as §1
Mus musculus [17] = species on record: Mus musculus; test: Cell growth at 87 uM concentration in mice; type: functional; in short: as §2
Mus musculus [18] = species on record: Mus musculus; test: % inhibition of metastasis at 145 uM in mice; type: functional; in short: as §1
Mus musculus [19] = species on record: Mus musculus; test: Number of tumor nodules at 87 uM of compound in mice(Range 122-237 ); type: functional; in short: as §1
Mus musculus [20] = species on record: Mus musculus; test: Cell growth at 29 MicroM concentration in mice; type: functional; in short: as §2
Mus musculus [21] = species on record: Mus musculus; test: % inhibition of metastasis at 87 uM in mice; type: functional; in short: as §1
Mus musculus [22] = species on record: Mus musculus; test: Number of tumor nodules at 29 uM of compound in mice(Range 200-270 ); type: functional; in short: as §1
B16 [23] = test: Compound was tested in vitro, for inhibitory effect on B16BL6 cell invasion, by incubating with 258 uM of compound for 4 hr; type: functional, Mus musculus
In short: (§3)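 B16 BL6 cells were cultured with compound for 72 or 24 h at 37 °C, then lifted with 0.08% sodium citrate (10 min, 37 °C), washed twice and resuspended at 1×10^6/mL in RPMI 1640 + 0.1% BSA. 100 μL went onto filters coated with 5 μg Matrigel then 10 μg laminin, with the same medium below. Incubation was 3 or 4 h at 37 °C, 5% CO2. Filters were wiped, methanol-fixed and hematoxylin-stained; invaded cells were counted in five 0.3 mm² fields (200×). Triplicates, mean ± SD; % inhibition is versus untreated cells.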

B16 [24] = test: Compound was tested in vitro, for inhibitory effect on B16BL6 cell invasion, by incubating with 518 uM of compound for 4 hr; type: functional, Mus musculus; in short: as §3
Mus musculus [25] = species on record: Mus musculus; test: % inhibition of metastasis at 129 uM in mice; type: functional; in short: as §1
Mus musculus [26] = species on record: Mus musculus; test: Cell growth at 26 uM concentration of the compound; type: functional; in short: as §2
Mus musculus [27] = species on record: Mus musculus; test: Cell growth at 78 uM concentration in mice; type: functional; in short: as §2
Mus musculus [28] = species on record: Mus musculus; test: Cell growth at 129 uM concentration in mice; type: functional; in short: as §2
B16 [29] = test: Number of cells invaded in cell invasion assay by incubating with 258 uM of compound for 4 hr; type: functional, Mus musculus; in short: as §3
Mus musculus [30] = species on record: Mus musculus; test: Number of tumor nodules at 26 uM of compound in mice(Range 148-276 ); type: functional; in short: as §1
B16 [31] = test: Number of cells invaded in cell invasion assay by incubating with 518 uM of compound for 4 hr; type: functional, Mus musculus; in short: as §3
B16 [32] = test: Number of cells invaded in cell invasion assay by incubating with 129 uM of compound for 4 hr; type: functional, Mus musculus; in short: as §3
B16 [33] = test: Compound was tested in vitro, for inhibitory effect on B16BL6 cell invasion, by incubating with 129 uM of compound for 4 hr; type: functional, Mus musculus; in short: as §3
Mus musculus [34] = species on record: Mus musculus; test: % inhibition of metastasis at 26 uM in mice; type: functional; in short: as §1
Mus musculus [35] = species on record: Mus musculus; test: Number of tumor nodules at 78 uM of compound in mice(Range 89-120 ); type: functional; in short: as §1
Mus musculus [36] = species on record: Mus musculus; test: Number of tumor nodules at 129 uM of compound in mice(Range 13-87 ); type: functional; in short: as §1
Mus musculus [37] = species on record: Mus musculus; test: % inhibition of metastasis at 78 uM in mice; type: functional; in short: as §1
Mus musculus [38] = species on record: Mus musculus; test: Cell growth at 90 uM concentration in mice; type: functional; in short: as §2
B16 [39] = test: Compound was tested in vitro, for inhibitory effect on B16BL6 cell invasion, by incubating with 580 uM of compound for 3 hr; type: functional, Mus musculus; in short: as §3
B16 [40] = test: Compound was tested in vitro, for inhibitory effect on B16BL6 cell invasion, by incubating with 870 uM of compound for 3 hr; type: functional, Mus musculus; in short: as §3
B16 [41] = test: Number of cells invaded in cell invasion assay by incubating with 870 uM of compound for 3 hr; type: functional, Mus musculus; in short: as §3
Mus musculus [42] = species on record: Mus musculus; test: Cell growth at 150 uM concentration in mice; type: functional; in short: as §2
Mus musculus [43] = species on record: Mus musculus; test: % inhibition of metastasis at 30 uM in mice; type: functional; in short: as §1
Mus musculus [44] = species on record: Mus musculus; test: Number of tumor nodules at 90 uM of compound in mice(Range 20-7 ); type: functional; in short: as §1
Mus musculus [45] = species on record: Mus musculus; test: Cell growth at 30 uM concentration in mice; type: functional; in short: as §2
Mus musculus [46] = species on record: Mus musculus; test: Number of tumor nodules at 30 uM of compound in mice(Range 129-54 ); type: functional; in short: as §1
B16 [47] = test: Number of cells invaded in cell invasion assay by incubating with 580 uM of compound for 3 hr; type: functional, Mus musculus; in short: as §3
Mus musculus [48] = species on record: Mus musculus; test: % inhibition of metastasis at 150 uM in mice; type: functional; in short: as §1
Mus musculus [49] = species on record: Mus musculus; test: Number of tumor nodules at 150 uM of compound in mice(Range 9-1 ); type: functional; in short: as §1
Mus musculus [50] = species on record: Mus musculus; test: % inhibition of metastasis at 90 uM in mice; type: functional; in short: as §1

With CC(=O)N[C@H]1NC[C@@H](C(=O)O)[C@H](N)[C@@H]1O the Inhibition (Mus musculus [1]) was 1.4%, the “No. of lung metastasis” value (Mus musculus [2]) was 101.6 and the No. of cells (Mus musculus [3]) was 1.6e+07 mL. The “No. of lung metastasis” value (Mus musculus [4]) was 145.2, the Inhibition (Mus musculus [5]) was 30.9% and the No. of cells (Mus musculus [6]) was 1.6e+07 mL. For the same compound, the “No. of lung metastasis” value (Mus musculus [7]) was 108.8, the Inhibition (Mus musculus [8]) was 26.6% and the No. of cells (Mus musculus [9]) was 2.1e+07 mL.
CC(=O)N[C@H]1NC[C@@H](C(=O)O)[C@H](N)[C@H]1O was tested, and the Inhibition (Mus musculus [1]) was 0%, the “No. of lung metastasis” value (Mus musculus [10]) was 82 and the “No. of lung metastasis” value (Mus musculus [11]) was 147.2. The No. of cells (Mus musculus [12]) was 1.4e+07 mL, the No. of cells (Mus musculus [3]) was 1.8e+07 mL and the Inhibition (Mus musculus [5]) was 44.3%. For the same compound, the “No. of lung metastasis” value (Mus musculus [13]) was 129.4, the Inhibition (Mus musculus [8]) was 12.1% and the No. of cells (Mus musculus [9]) was 1.4e+07 mL.
With NC1C(C(=O)O)CNC(NC(=O)C(F)(F)F)C1O (stereo not given) the No. of cells (Mus musculus [14]) was 1.4e+06 mL, the Inhibition (Mus musculus [15]) was 3.8% and the “No. of lung metastasis” value (Mus musculus [16]) was 62.4. For the same compound, the No. of cells (Mus musculus [17]) was 1.6e+06 mL, the Inhibition (Mus musculus [18]) was 75.5% and the “No. of lung metastasis” value (Mus musculus [19]) was 157.8. For the same compound, the No. of cells (Mus musculus [20]) was 1.6e+06 mL, the Inhibition (Mus musculus [21]) was 38.1% and the “No. of lung metastasis” value (Mus musculus [22]) was 245.4.
In the case of N=C(N)NC1C(C(=O)O)CNC(NC(=O)C(F)(F)F)C1O (stereo not given), the Inhibition (B16 [23]) was 44.4%, the Inhibition (B16 [24]) was 63.9% and the Inhibition (Mus musculus [25]) was 81%. It also gave a No. of cells (Mus musculus [26]) of 1.9e+06 mL, a No. of cells (Mus musculus [27]) of 1.3e+06 mL and a No. of cells (Mus musculus [28]) of 1.5e+06 mL. For the same compound, the “No. of invaded cells” value (B16 [29]) was 1.3, the “No. of lung metastasis” value (Mus musculus [30]) was 219 and the “No. of invaded cells” value (B16 [31]) was 0.9. For the same compound, the “No. of invaded cells” value (B16 [32]) was 0.9, the Inhibition (B16 [33]) was 61.1% and the Inhibition (Mus musculus [34]) was 14.1%. For the same compound, the “No. of lung metastasis” value (Mus musculus [35]) was 105.6, the “No. of lung metastasis” value (Mus musculus [36]) was 48.4 and the Inhibition (Mus musculus [37]) was 58.8%.
In the case of CC(=O)NC1NCC(C(=O)O)C(N=C(N)N)C1O (stereo not given), the No. of cells (Mus musculus [38]) was 1.7e+07 mL, the Inhibition (B16 [39]) was 44.8% and the Inhibition (B16 [40]) was 58.9%. For the same compound, the “No. of invaded cells” value (B16 [41]) was 17.7, the No. of cells (Mus musculus [42]) was 1.9e+07 mL and the Inhibition (Mus musculus [43]) was 40.1%. The “No. of lung metastasis” value (Mus musculus [44]) was 13.2, the No. of cells (Mus musculus [45]) was 1.9e+07 mL and the “No. of lung metastasis” value (Mus musculus [46]) was 88.2. For the same compound, the “No. of invaded cells” value (B16 [47]) was 23.7, the Inhibition (Mus musculus [48]) was 97% and the “No. of lung metastasis” value (Mus musculus [49]) was 4.4. It also gave an Inhibition (Mus musculus [50]) of 91%.
